Data on 4 compounds can be found in ChEMBL document CHEMBL2417545, “6-methoxy-7-benzofuranoxy and 6-methoxy-7-indolyloxy analogues of 2-[2-(2,6-Dimethoxyphenoxy)ethyl]aminomethyl-1,4-benzodioxane (WB4101):1 discovery of a potent and selective α1D-adrenoceptor antagonist” (J Med Chem, 2013).

Assay [1] concerns the target T1, Alpha-1A adrenergic receptor (Homo sapiens, UniProt P35348).
T1 sequence (P35348 whole entry): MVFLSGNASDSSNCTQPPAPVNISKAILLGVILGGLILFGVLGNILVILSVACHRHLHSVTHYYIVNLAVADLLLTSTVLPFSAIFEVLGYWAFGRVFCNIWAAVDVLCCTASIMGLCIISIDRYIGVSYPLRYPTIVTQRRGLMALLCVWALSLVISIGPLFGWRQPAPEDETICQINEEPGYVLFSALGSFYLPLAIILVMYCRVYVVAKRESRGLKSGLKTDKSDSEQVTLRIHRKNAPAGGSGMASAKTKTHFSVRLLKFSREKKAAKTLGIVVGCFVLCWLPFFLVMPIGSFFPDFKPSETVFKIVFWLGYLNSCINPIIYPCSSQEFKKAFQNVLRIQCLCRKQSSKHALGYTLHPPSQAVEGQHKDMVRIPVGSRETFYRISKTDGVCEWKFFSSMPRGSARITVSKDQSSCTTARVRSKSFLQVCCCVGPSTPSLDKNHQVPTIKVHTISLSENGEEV
In words: Displacement of [3H]prazosin from human alpha-1A adrenoreceptor expressed in CHO cells after 30 mins. It counts as cell-based. In outline:
(§1)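 Membranes from CHO cells expressing each α₁-AR subtype, incubated 30 min at 25 °C in 50 mM Tris HCl pH 7.7 with 10 μM pargyline and 0.1% ascorbic acid, plus 0.5 nM [³H]prazosin and varying test compound concentrations. Nonspecific binding was defined with 1 μM prazosin.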

Assay [2] addresses T2, Alpha-1A adrenergic receptor (Rattus norvegicus, UniProt P43140).
T2 sequence (P43140 whole entry): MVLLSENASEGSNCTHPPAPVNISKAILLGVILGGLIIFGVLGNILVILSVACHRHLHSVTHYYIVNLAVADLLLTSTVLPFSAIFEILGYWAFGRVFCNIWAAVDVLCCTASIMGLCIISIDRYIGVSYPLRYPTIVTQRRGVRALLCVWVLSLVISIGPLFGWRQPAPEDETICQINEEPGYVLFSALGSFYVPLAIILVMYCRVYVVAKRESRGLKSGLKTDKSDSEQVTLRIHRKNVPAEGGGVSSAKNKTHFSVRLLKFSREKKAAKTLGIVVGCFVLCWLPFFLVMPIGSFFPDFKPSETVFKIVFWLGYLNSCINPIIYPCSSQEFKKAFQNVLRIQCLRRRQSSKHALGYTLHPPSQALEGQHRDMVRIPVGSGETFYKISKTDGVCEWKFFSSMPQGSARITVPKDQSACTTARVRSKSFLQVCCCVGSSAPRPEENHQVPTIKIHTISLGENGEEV
In words: Antagonist activity at alpha-1A adrenoreceptor in Sprague-Dawley rat prostatic vas deferens assessed as inhibition of noradrenaline-induced tissue contraction after 30 mins by Schild plot analysis. Conditions: read-out: pA2 (converted). In a few lines:
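Cumulative isotonic (−)-noradrenaline curves were run at 30 min intervals, the first discarded and the second taken as control, then a third after 30 min with antagonist. pA₂ from Schild plot, at least three antagonist concentrations, each tested 3−5 times.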

The target in assay [3] is T3, Alpha-1D adrenergic receptor (Homo sapiens, UniProt P25100).
T3 sequence (P25100 whole entry): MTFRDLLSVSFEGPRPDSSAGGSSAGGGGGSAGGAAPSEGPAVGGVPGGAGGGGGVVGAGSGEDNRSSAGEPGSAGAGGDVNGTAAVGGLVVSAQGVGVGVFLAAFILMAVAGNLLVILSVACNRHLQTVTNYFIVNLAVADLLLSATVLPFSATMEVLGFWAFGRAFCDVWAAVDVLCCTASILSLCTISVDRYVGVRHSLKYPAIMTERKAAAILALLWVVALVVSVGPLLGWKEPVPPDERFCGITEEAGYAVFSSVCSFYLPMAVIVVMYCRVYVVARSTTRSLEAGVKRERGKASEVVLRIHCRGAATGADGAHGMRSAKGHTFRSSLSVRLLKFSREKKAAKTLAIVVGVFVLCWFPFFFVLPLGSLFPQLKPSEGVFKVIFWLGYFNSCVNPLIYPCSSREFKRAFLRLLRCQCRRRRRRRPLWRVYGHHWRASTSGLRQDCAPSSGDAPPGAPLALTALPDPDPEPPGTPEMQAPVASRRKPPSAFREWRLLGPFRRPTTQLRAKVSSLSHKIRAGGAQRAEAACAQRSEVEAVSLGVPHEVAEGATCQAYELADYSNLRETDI
Description: Displacement of [3H]prazosin from human alpha-1D adrenoreceptor expressed in CHO cells after 30 mins. It counts as cell-based. In outline: as §1
On the technique in general: In a radioligand displacement assay an active substance lowers the binding of a labelled ligand.

Assay [4] concerns the target T4, Alpha-1B adrenergic receptor (Homo sapiens, UniProt P35368).
T4 sequence (P35368 whole entry): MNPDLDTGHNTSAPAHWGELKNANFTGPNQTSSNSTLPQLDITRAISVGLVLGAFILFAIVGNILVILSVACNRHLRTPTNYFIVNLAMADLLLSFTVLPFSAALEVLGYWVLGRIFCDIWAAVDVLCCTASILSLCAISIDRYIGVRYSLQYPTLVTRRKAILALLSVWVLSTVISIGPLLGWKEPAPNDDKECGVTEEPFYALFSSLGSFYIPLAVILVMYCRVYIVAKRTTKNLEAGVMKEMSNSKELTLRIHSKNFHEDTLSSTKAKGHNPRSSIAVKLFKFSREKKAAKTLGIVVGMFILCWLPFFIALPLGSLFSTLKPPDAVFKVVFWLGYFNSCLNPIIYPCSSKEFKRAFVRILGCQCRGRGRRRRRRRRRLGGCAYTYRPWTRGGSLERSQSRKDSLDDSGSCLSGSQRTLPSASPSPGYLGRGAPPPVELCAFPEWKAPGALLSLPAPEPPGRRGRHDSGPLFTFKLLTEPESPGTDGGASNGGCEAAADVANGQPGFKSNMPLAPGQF
In words: Displacement of [3H]prazosin from human alpha-1B adrenoreceptor expressed in CHO cells after 30 mins. It counts as cell-based. In outline: as §1

As a reminder, the Ki is a dissociation constant, usually derived from enzyme kinetics or from competition with a known ligand. On to `COc1ccc2c(c1OCCNC[C@H]1COc3ccccc3O1)NCC2.Cl.Cl`, for which the Ki in assay [1] is 3.8 nM; in assay [3], 12.9 nM; in assay [4], 35.5 nM. For the same compound, the Kb in assay [2] was 9.33 nM.

`COc1ccc2ccoc2c1OCCNC[C@H]1COc2ccccc2O1.Cl`: the Ki in assay [1] was 0.49 nM; in assay [3], 1.91 nM; in assay [4], 28.8 nM. Besides, the Kb in assay [2] is 5.5 nM.

Consider `COc1ccc2cc[nH]c2c1OCCNC[C@H]1COc2ccccc2O1`, for which the Ki in assay [1] is 178 nM; in assay [3], 631 nM; in assay [4] it was 490 nM. The Kb in assay [2] is 4.9 nM.

As to `COc1ccc2c(c1OCCNC[C@H]1COc3ccccc3O1)OCC2.Cl`, the values for the Ki in assay [1], in assay [3] and in assay [4] were 2 nM, 2.24 nM and 21.9 nM, respectively. Moreover, the Kb in assay [2] was 33.9 nM.
